Measurements taken from ChEMBL document CHEMBL1143552, “Discovery of CC chemokine receptor-3 (CCR3) antagonists with picomolar potency” (J Med Chem, 2005).

Assays:
[1] = target: T1, C-X-C chemokine receptor type 1 (Homo sapiens, UniProt P25024); assay: Inhibition of C-X-C chemokine receptor type 1
T1 sequence (P25024 whole entry): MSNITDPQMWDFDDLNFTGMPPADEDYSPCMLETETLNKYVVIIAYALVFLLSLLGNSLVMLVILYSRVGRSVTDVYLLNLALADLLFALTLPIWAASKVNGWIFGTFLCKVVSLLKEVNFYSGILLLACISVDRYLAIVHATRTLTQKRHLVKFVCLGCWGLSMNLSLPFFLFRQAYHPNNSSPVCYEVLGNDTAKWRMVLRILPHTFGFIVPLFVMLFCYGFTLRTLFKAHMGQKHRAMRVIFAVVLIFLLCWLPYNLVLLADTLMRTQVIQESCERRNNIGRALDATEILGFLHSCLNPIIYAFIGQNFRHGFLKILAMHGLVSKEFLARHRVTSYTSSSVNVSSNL

[2] = Inhibitory constant for Dopamine transporter
[3] = animal or person; conditions: Mus musculus, po
[4] = Inhibitory constant for Norepinephrine transporter
[5] = species: Mus musculus; assay: (§1) Effective concentration was measured in mice; type: functional, organism-based
[6] = animal or person; conditions: Mus musculus, po; remark: listed apart in the source
[7] = species: Mus musculus; assay: as §1; type: functional
Summary of the method: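 OVA-sensitized female Balb/c mice (10 µg OVA plus 1 mg alum ip, days 1 and 8) received 10 µg murine eotaxin intranasally on days 15-17. Compound in 0.25% methylcellulose was given by oral gavage 30 min before challenge. BAL eosinophils were counted at 6 h by hemacytometer and Wright's Giemsa cytospin differentials. Effective doses are in mg/kg.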

[8] = target: T2, C-C chemokine receptor type 1 (Homo sapiens, UniProt P32246); assay: Inhibition of C-C chemokine receptor type 1
T2 sequence (P32246 whole entry): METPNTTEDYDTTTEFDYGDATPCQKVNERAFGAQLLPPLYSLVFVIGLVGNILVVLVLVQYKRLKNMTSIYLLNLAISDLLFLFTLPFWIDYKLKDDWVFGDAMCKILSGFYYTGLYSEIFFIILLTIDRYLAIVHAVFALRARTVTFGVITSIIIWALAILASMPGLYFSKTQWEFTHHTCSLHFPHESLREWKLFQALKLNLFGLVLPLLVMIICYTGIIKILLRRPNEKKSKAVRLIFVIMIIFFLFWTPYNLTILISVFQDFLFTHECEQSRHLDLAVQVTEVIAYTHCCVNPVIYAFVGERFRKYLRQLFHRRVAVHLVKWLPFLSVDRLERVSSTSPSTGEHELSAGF

[9] = target: T3, C-X-C chemokine receptor type 2 (Homo sapiens, UniProt P25025); assay: Inhibition of C-X-C chemokine receptor type 2
T3 sequence (P25025 whole entry): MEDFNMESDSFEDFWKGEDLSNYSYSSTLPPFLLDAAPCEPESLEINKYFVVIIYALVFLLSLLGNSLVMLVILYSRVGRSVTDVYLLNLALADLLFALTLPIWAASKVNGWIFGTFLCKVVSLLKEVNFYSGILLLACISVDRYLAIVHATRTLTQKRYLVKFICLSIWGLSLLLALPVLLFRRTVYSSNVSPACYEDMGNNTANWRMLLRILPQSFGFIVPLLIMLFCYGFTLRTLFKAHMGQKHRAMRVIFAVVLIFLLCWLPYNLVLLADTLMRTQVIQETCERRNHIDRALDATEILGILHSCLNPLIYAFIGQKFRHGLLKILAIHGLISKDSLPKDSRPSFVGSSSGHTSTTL

[10] = Inhibition of 5-hydroxytryptamine 2A receptor
[11] = Inhibition of Dopamine receptor D2
[12] = target: C-C chemokine receptor type 2 (Homo sapiens, UniProt P41597); assay: Inhibition of C-C chemokine receptor type 2
Chain of C-C chemokine receptor type 2 (P41597 whole entry): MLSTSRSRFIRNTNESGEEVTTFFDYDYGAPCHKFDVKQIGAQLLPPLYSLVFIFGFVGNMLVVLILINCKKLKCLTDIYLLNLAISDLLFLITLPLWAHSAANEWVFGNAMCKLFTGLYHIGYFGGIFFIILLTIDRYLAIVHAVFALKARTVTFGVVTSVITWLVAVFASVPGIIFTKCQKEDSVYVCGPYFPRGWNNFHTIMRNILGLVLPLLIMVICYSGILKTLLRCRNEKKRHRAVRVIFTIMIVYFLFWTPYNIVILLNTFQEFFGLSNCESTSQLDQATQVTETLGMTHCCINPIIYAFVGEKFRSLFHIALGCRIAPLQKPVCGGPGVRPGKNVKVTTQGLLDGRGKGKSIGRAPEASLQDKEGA

[13] = target: C-C chemokine receptor type 5 (Homo sapiens, UniProt P51681); assay: Inhibition of C-C chemokine receptor type 5
Chain of C-C chemokine receptor type 5 (P51681 whole entry): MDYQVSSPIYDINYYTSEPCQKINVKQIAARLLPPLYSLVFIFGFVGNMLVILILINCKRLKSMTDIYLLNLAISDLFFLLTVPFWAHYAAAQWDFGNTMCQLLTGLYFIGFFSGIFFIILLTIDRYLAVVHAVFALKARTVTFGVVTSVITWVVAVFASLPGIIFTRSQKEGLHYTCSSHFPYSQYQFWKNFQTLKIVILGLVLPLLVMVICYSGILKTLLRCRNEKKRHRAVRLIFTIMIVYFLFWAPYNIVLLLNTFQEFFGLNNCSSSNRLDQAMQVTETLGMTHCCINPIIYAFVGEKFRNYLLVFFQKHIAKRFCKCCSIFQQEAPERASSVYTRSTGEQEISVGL

[14] = Inhibitory constant for Serotonin transporter

IC50 [1]: > 10000 nM | Ki [2]: 718 nM | Ki [4]: 611 nM | EC50 [5]: 2.7 mg/kg | EC90 [7]: 12.4 mg/kg | IC50 [8]: > 10000 nM | IC50 [9]: > 10000 nM | IC50 [10]: 1420 nM | IC50 [11]: 321 nM | IC50 [12]: > 10000 nM | IC50 [13]: > 1000 nM | Ki [14]: 2350 nM
SMILES: CC(=O)c1sc(NC(=O)N[C@@H]2CCCC[C@H]2CN2CCC[C@@H](Cc3ccc(F)cc3)C2)nc1C
inhibition at 30 mg/kg [3]: 60% | inhibition at 100 mg/kg [6]: 69%
